≈ marks a conversion by molar mass, not a printed value.
Assays:
[1] = Solubility of compound at pH 1.2 by HPLC analysis; format: physicochemical; conditions: buffer
[2] = Solubility of compound at pH 2.2 by HPLC analysis; format: physicochemical; conditions: buffer
[3] = Solubility of compound at pH 4.5 by HPLC analysis; format: physicochemical; conditions: buffer
[4] = Solubility of compound at pH 7.4 by HPLC analysis; format: physicochemical; conditions: buffer
[5] = Solubility of compound at pH 10.2 by HPLC analysis; format: physicochemical; conditions: buffer
Plasma [6] = assay: Metabolic stability in rat plasma by LC-MS/MS analysis; format: ADME, cell-free
Method in brief: (§1)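 Plasma stability is expressed as % compound remaining after incubation in plasma.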

Plasma [7] = assay: Metabolic stability in human plasma by LC-MS/MS analysis; format: ADME, cell-free; method in brief: as §1
[8] = Metabolic stability in mouse liver microsomes after 30 mins by LC-MS/MS analysis; format: ADME; conditions: read-out: Stability
Method in brief: (§2)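 Compounds are incubated with liver microsomes for 30 min, and the result is expressed as % parent remaining (% metabolic stability).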

[9] = Metabolic stability in rat liver microsomes after 30 mins by LC-MS/MS analysis; format: ADME; conditions: read-out: Stability; method in brief: as §2
[10] = Metabolic stability in human liver microsomes after 30 mins by LC-MS/MS analysis; format: ADME; conditions: read-out: Stability; method in brief: as §2
[11] = Plasma protein binding in human; format: ADME, cell-free; conditions: read-out: PPB (converted)
[12] = Cmax in BALB/c mouse brain at 10 mg/kg, po by LC-MS/MS analysis; format: ADME, organism-based; design: dose 10 mg/kg, route oral
Method in brief: (§3)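 Single oral 10 mg/kg dose, with 2 animals per group. Brain and plasma sampled; brain Cmax is reported as μg/g and brain AUC0-t and AUC0-inf as μg·h/g. Brain-to-plasma ratios are derived from AUC values, and also from Cmax.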

Brain [13] = assay: AUC (0 to t) in BALB/c mouse brain at 10 mg/kg, po by LC-MS/MS analysis; format: ADME, organism-based; conditions: in vivo; method in brief: as §3
Brain [14] = assay: AUC (0 to infinity) in BALB/c mouse brain at 10 mg/kg, po by LC-MS/MS analysis; format: ADME, organism-based; design: dose 10 mg/kg, time infinity, route oral; conditions: in vivo; method in brief: as §3
[15] = Cmax in BALB/c mouse plasma at 10 mg/kg, po by LC-MS/MS analysis; format: ADME, organism-based; design: dose 10 mg/kg, route oral; method in brief: as §3
[16] = AUC (0 to t) in BALB/c mouse plasma at 10 mg/kg, po by LC-MS/MS analysis; format: ADME, organism-based; method in brief: as §3
[17] = AUC (0 to infinity) in BALB/c mouse plasma at 10 mg/kg, po by LC-MS/MS analysis; format: ADME, organism-based; design: dose 10 mg/kg, time infinity, route oral; method in brief: as §3
[18] = Ratio of Cmax in brain to plasma in BALB/c mouse at 10 mg/kg, po; format: ADME, organism-based; method in brief: as §3
[19] = Ratio of AUC (0 to t) in brain to plasma in BALB/c mouse at 10 mg/kg, po; format: ADME, organism-based; method in brief: as §3
[20] = Ratio of AUC (0 to infinity) in brain to plasma in BALB/c mouse at 10 mg/kg, po; format: ADME, organism-based; method in brief: as §3
Streptococcus pneumoniae [21] = assay: Antibacterial activity against Streptococcus pneumoniae ATCC 49619 by microbroth dilution method; format: functional
Method in brief: (§4)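 MIC is determined by broth microdilution and expressed in μg/mL.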

Streptococcus pneumoniae [22] = assay: Antibacterial activity against Streptococcus pneumoniae ATCC 6303 by microbroth dilution method; format: functional; method in brief: as §4
Streptococcus pneumoniae [23] = assay: Antibacterial activity against linezolid-resistant Streptococcus pneumoniae 6303 by microbroth dilution method; format: functional; method in brief: as §4
Streptococcus pneumoniae [24] = assay: Antibacterial activity against pencillin-resistant erm+ve Streptococcus pneumoniae ATCC 700904 by microbroth dilution method; format: functional; method in brief: as §4
Neisseria meningitidis [25] = assay: Antibacterial activity against clinical isolate Neisseria meningitidis E-63 by microbroth dilution method; format: functional
Method in brief: (§5)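 Minimum inhibitory concentration (MIC) read by broth microdilution and reported in μg/mL. The same microbroth screen was run on the broader panel of facultative bacteria.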

Neisseria meningitidis [26] = assay: Antibacterial activity against clinical isolate Neisseria meningitidis M-1 by microbroth dilution method; format: functional; method in brief: as §5
Neisseria meningitidis [27] = assay: Antibacterial activity against clinical isolate Neisseria meningitidis 306 by microbroth dilution method; format: functional; method in brief: as §5
Neisseria meningitidis [28] = assay: Antibacterial activity against clinical isolate Neisseria meningitidis E-95 by microbroth dilution method; format: functional; method in brief: as §5
Neisseria meningitidis [29] = assay: Antibacterial activity against clinical isolate Neisseria meningitidis 184 by microbroth dilution method; format: functional; method in brief: as §5

Compound: CC(=O)NC[C@H]1CN(c2cc(F)c(N3CC[Si](C)(C)CC3)c(F)c2)C(=O)O1
- solubility [1]: 48 µM (≈ 19.1 µg/mL)
- solubility [2]: 43 µM (≈ 17.1 µg/mL)
- solubility [3]: 20 µM (≈ 7.95 µg/mL)
- solubility [4]: 17 µM (≈ 6.76 µg/mL)
- solubility [5]: 20 µM (≈ 7.95 µg/mL)
- Stability (Plasma [6]): 94.7%
- Stability (Plasma [7]): 100%
- remaining at 0.5 h [8]: 68.4%
- remaining at 0.5 h [9]: 9.6%
- remaining at 0.5 h [10]: 69.8%
- fraction unbound [11]: 0.004
- Cmax [12]: 5580 ng/g
- AUCt (Brain [13]): 14.74 µg·h/g
- AUC (Brain [14]): 16.44 µg·h/g
- Cmax [15]: 2020 ng/mL
- AUC(0-t) [16]: 5800 ng·h/mL
- AUC(0-inf) [17]: 6210 ng·h/mL
- Kp [18]: 2.76
- Kp [19]: 2.54
- Kp [20]: 2.65
- MIC (Streptococcus pneumoniae [21]): 16 µg/mL (≈ 40.3 µM)
- MIC (Streptococcus pneumoniae [22]): 8 µg/mL (≈ 20.1 µM)
- MIC (Streptococcus pneumoniae [23]): > 32 µg/mL
- MIC (Streptococcus pneumoniae [24]): 16 µg/mL (≈ 40.3 µM)
- MIC (Neisseria meningitidis [25]): > 32 µg/mL
- MIC (Neisseria meningitidis [26]): > 32 µg/mL
- MIC (Neisseria meningitidis [27]): > 32 µg/mL
- MIC (Neisseria meningitidis [28]): > 32 µg/mL
- MIC (Neisseria meningitidis [29]): > 32 µg/mL

Compound: COC(=S)NC[C@H]1CN(c2ccc(N3CC[Si](C)(C)CC3)c(F)c2)C(=O)O1
- solubility [1]: 48 µM (≈ 19.8 µg/mL)
- solubility [2]: 47 µM (≈ 19.3 µg/mL)
- solubility [3]: 9 µM (≈ 3.7 µg/mL)
- solubility [4]: 2 µM (≈ 0.823 µg/mL)
- solubility [5]: 2 µM (≈ 0.823 µg/mL)
- Stability (Plasma [6]): 100%
- Stability (Plasma [7]): 100%
- remaining at 0.5 h [8]: 15.2%
- remaining at 0.5 h [9]: 5.7%
- remaining at 0.5 h [10]: 43%
- Cmax [12]: 1470 ng/g
- AUCt (Brain [13]): 3.11 µg·h/g
- AUC (Brain [14]): 3.24 µg·h/g
- Cmax [15]: 370 ng/mL
- AUC(0-t) [16]: 870 ng·h/mL
- AUC(0-inf) [17]: 930 ng·h/mL
- Kp [18]: 3.96
- Kp [19]: 3.57
- Kp [20]: 3.49
- MIC (Streptococcus pneumoniae [21]): 4 µg/mL (≈ 9.72 µM)
- MIC (Streptococcus pneumoniae [22]): 4 µg/mL (≈ 9.72 µM)
- MIC (Streptococcus pneumoniae [23]): 32 µg/mL (≈ 77.8 µM)
- MIC (Streptococcus pneumoniae [24]): 4 µg/mL (≈ 9.72 µM)
- MIC (Neisseria meningitidis [25]): 32 µg/mL (≈ 77.8 µM)
- MIC (Neisseria meningitidis [26]): 32 µg/mL (≈ 77.8 µM)
- MIC (Neisseria meningitidis [27]): 32 µg/mL (≈ 77.8 µM)
- MIC (Neisseria meningitidis [28]): 32 µg/mL (≈ 77.8 µM)
- MIC (Neisseria meningitidis [29]): 32 µg/mL (≈ 77.8 µM)

Compound: CC(=O)NC[C@H]1CN(c2ccc(N3CC[Si](C)(C)CC3)c(F)c2)C(=O)O1
- solubility [1]: 50 µM (≈ 19 µg/mL)
- solubility [2]: 50 µM (≈ 19 µg/mL)
- solubility [3]: 41 µM (≈ 15.6 µg/mL)
- solubility [4]: 40 µM (≈ 15.2 µg/mL)
- solubility [5]: 41 µM (≈ 15.6 µg/mL)
- Stability (Plasma [6]): 97.3%
- Stability (Plasma [7]): 100%
- remaining at 0.5 h [8]: 40.8%
- remaining at 0.5 h [9]: 10.8%
- remaining at 0.5 h [10]: 48.9%
- fraction unbound [11]: 0.0567
- Cmax [12]: 1330 ng/g
- AUCt (Brain [13]): 3.01 µg·h/g
- AUC (Brain [14]): 3.05 µg·h/g
- Cmax [15]: 1050 ng/mL
- AUC(0-t) [16]: 1780 ng·h/mL
- AUC(0-inf) [17]: 1800 ng·h/mL
- Kp [18]: 1.27
- Kp [19]: 1.69
- Kp [20]: 1.69
- MIC (Streptococcus pneumoniae [21]): 8 µg/mL (≈ 21.1 µM)
- MIC (Streptococcus pneumoniae [22]): 4 µg/mL (≈ 10.5 µM)
- MIC (Streptococcus pneumoniae [23]): > 32 µg/mL
- MIC (Streptococcus pneumoniae [24]): 4 µg/mL (≈ 10.5 µM)
- MIC (Neisseria meningitidis [25]): 32 µg/mL (≈ 84.3 µM)
- MIC (Neisseria meningitidis [26]): > 32 µg/mL
- MIC (Neisseria meningitidis [27]): > 32 µg/mL
- MIC (Neisseria meningitidis [28]): > 32 µg/mL
- MIC (Neisseria meningitidis [29]): > 32 µg/mL

Compound: CC(=O)NC[C@H]1CN(c2ccc(N3CCOCC3)c(F)c2)C(=O)O1 [LINEZOLID]
- Stability (Plasma [6]): 100%
- Stability (Plasma [7]): 100%
- remaining at 0.5 h [8]: 100%
- remaining at 0.5 h [9]: 88.3%
- remaining at 0.5 h [10]: 100%
- fraction unbound [11]: 0.74
- Cmax [12]: 450 ng/g
- AUCt (Brain [13]): 0.83 µg·h/g
- AUC (Brain [14]): 0.9 µg·h/g
- Cmax [15]: 3650 ng/mL
- AUC(0-t) [16]: 7580 ng·h/mL
- AUC(0-inf) [17]: 7700 ng·h/mL
- MIC (Streptococcus pneumoniae [23]): 32 µg/mL (≈ 94.9 µM)
- MIC (Neisseria meningitidis [25]): 8 µg/mL (≈ 23.7 µM)
- MIC (Neisseria meningitidis [26]): 8 µg/mL (≈ 23.7 µM)
- MIC (Neisseria meningitidis [27]): 8 µg/mL (≈ 23.7 µM)
- MIC (Neisseria meningitidis [28]): 8 µg/mL (≈ 23.7 µM)
- MIC (Neisseria meningitidis [29]): 8 µg/mL (≈ 23.7 µM)
